PPC-1+TRAIL kill – compounds killing PPC-1 cancer cells with TRAIL present (potentiator screen, no TRAIL-free arm). PPC-1 cells + TRAIL, ATPLite viability luminescence. AID 1443. cell killing (% activity), % at 4 µM or 5 µM. actives 0.41% (n = 220,000);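 active means cell killing above 50% in the first pass at 4 µM, then a duplicate retest at 5 µM averaging 50% or more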;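 further: plate controls were cells with TRAIL plus DMSO for no effect and medium-only wells lacking cells for full effect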
HSP90 refold inh – HSP90 refolding inhibition in rabbit reticulocyte lysate | actives 0.91% (n = 290,000) | luciferase refolding luminescence, 3 h | AID 1789 | inhibition, % at 5.6 µM;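 active means inhibition above the screen-wide mean plus 3 SD, computed separately per campaign, cut at about 16% in these data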;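 further: 0% = DMSO wells and 100% = 60 µM geldanamycin wells; inhibitors lower the luminescence because luciferase stays unfolded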
TRAIL sens C8 – caspase-8 TRAIL sensitization. NB7+C8 cells + TRAIL, ATPlite viability luminescence. inhibition (viability loss, TRAIL sensitization), % at 10 µM. actives 1% (n = 360,000). AID 624354;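 active means compounds causing at least 50% loss of cell viability in the single-dose screen, relative to plate controls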
STAT1 inh – inhibitors of IFN-gamma induced STAT1 signaling; NIH 3T3 STAT1-luciferase reporter, luminescence; inhibition, % at 5.5 µM; actives 0.35% (n = 200,000);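 active means inhibition above a set limit, the mean inhibition across all tested compounds plus 3 SD, cut at about 34% in these data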;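 further: 0% = IFN-gamma with DMSO and 100% = IFN-gamma with 300 µM nifuroxazide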
STAT3 blocker – inhibitors of IL-6 induced STAT3 signaling | U3A cells, IL-6 STAT3-luciferase reporter, luminescence; host cell line lacks STAT1 | inhibition, % at 5.5 µM | actives 0.89% (n = 190,000) | AID 862;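 active means inhibition above the mean inhibition across all screened compounds plus 3 SD, cut at about 44% in these data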;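 further: 0% = DMSO only wells and 100% = 100 µM nifuroxazide control wells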
STAT3 act – STAT3 signaling activation; AID 871; activation (% of control), % at 5.6 µM; U3A cells, IL-6 STAT3-luciferase reporter, luminescence; 100% = signal with IL-6 EC80 alone; actives 0.91% (n = 190,000);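 active means activation above the screen-wide mean of compound activation plus 3 SD, cut at about 130% in these data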;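 further: 0% = background luminescence of wells with medium and substrate only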
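Material: human U3A cells carrying STAT3-luciferase construct. Measured by: reporter luminescence signal. Timing: compound 1 h, then IL-6 6 h at 37 °C.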
The depositor's hits bear a star; / = no result given; ! = not active in a repeat. Hits are enriched below; roughly 2.3% of the tested compounds scored in any of these assays.

SMILES	PPC-1+TRAIL kill	HSP90 refold inh	TRAIL sens C8	STAT1 inh	STAT3 blocker	STAT3 act
Cc1ccc(C(=O)Nc2nc3ccccc3n2CCN2CCCC2)cc1	5	5	39	-45	-61	157*
Cn1c(C(=O)NCCc2ccccc2)cc(=O)n(C)c1=O	/	-1	17	-6	10	97
CC(C)c1ccc(N=Cc2c(O)c3ccccc3oc2=O)cc1	/	14	3	/	/	/
Nc1ccc2c(c1)C(=O)C(=O)c1ccccc1-2	33	16*	97*	13	39	72
O=C(O)c1cccc(NC(=O)c2ccc3c(c2)C(=O)N(CC2CCCO2)C3=O)c1 (stereo not given)	4	17*	16	37*	30	75
COc1ccc(-c2cc(C(=O)OCC(=O)Nc3cc(C)on3)c3ccccc3n2)cc1OC	30	1	17	2	18	86
Oc1ccc(CCNc2c3ccccc3nc3ccccc23)cc1O	/	-2	71*	/	/	/
COc1ccccc1OCC(=O)Nc1ccc(N2CCOCC2)cc1N1CCOCC1	/	/	-10	/	/	/
CCOC(=O)C1(C)/C(=N/Nc2cccc(Cl)c2)C(=O)C(=O)N1c1ccccc1 (stereo not given)	4	-2	1	-2	4	101
c1ccc(-c2csc(Nc3cccnc3)n2)cc1	7	3	-7	-41	-54	149*
Cc1nc(N)nc(N)c1-c1ccc([N+](=O)[O-])cc1	/	/	75*	/	/	/
CC(C)Sc1nc(N2CCCC2)c2c(c1C#N)CC(C)(C)OC2	5	2	-8	-4	3	101
COc1ccc(N=C2S/C(=C\c3ccc(Cl)c([N+](=O)[O-])c3)C(=O)N2CCN(C)C)cc1	/	2	80*	/	/	/
CC(C)CCNC(=O)COC(=O)/C=C/c1ccc2ccccc2n1	7	0	1	-8	3	102
CCOc1ccccc1NC(=O)CCNC(=O)N1CC(=O)Nc2ccccc21	/	/	-3	/	/	/
Nc1ccccc1SCC(=O)Nc1cccc2ccccc12	/	4	-7	/	/	/
N#CC(C#N)=C1SC(=Nc2ccccc2)C(=Nc2ccccc2)N1c1ccccc1	/	/	92*	/	/	/
Cc1cccc(C(=O)O/N=C(\N)Cc2cccc3ccccc23)c1	/	17*	30	/	/	/
O=[N+]([O-])c1ccc(N2CCN(Cc3ccccc3)CC2)s1	/	2	-2	/	/	/
O=C(CCl)Nc1cccc(Oc2ccccc2)c1	5	2	87*	4	10	96
CC(C)S(=O)(=O)c1csc(C(=O)NN)c1-n1cccc1	5	4	-4	/	/	/
C=CCOc1ccc(/C=C/C(C)=N\O)cc1	31	1	61*	-35	5	99
COc1ccc(/C=C(\C#N)c2nc3ccccc3[nH]2)cc1O	/	-3	52*	/	/	/
CC(C)c1ccc(NC(=O)CSc2ncccc2C(=O)Oc2cccc([N+](=O)[O-])c2)cc1	28	-3	67*	-16	-2	105
C=CCc1cccc2cc(C(=O)Nc3ccccc3C(=O)O)c(=O)oc12	-9	-4	-21	72*	6	100
SMILES	PPC-1+TRAIL kill	HSP90 refold inh	TRAIL sens C8	STAT1 inh	STAT3 blocker	STAT3 act
CN(C)S(=O)(=O)N1CCC(Oc2cccc(C(=O)NC3CCCCCC3)c2)CC1	/	-3	10	/	/	/
C(=C\c1ccccn1)/c1ccncc1	18	2	-4	/	/	/
O=C(CO/N=C/c1ccccc1)N1c2ccccc2Oc2ccccc21	-1	16*	-13	9	-8	110
CCN(CC)S(=O)(=O)c1ccc(-c2nnc(SCC(N)=O)n2CC)cc1	7	2	2	-6	7	100
CC(=O)N1N=C(c2ccco2)CC1c1cccs1 (stereo not given)	-5	1	6	7	9	95
CCOc1cc(/C=N\NC(=O)c2ccc(NC(=O)C(C)(C)C)cc2)ccc1OC(=O)c1cccc(C)c1	13	-4	59*	11	22	86
CC(=O)Nc1nc2ccccc2n1Cc1ccccc1C	13	2	17	-27	-34	134*
CN(C)c1cccc(NC(=O)c2ccco2)c1	15	-2	-3	-6	-17	115
CCn1ncc(NC(=S)Nc2ccc3c(c2)OCO3)c1C(N)=O	10	3	3	-4	8	99
COc1ccc(N(C(=O)c2cccc([N+](=O)[O-])c2)S(=O)(=O)c2cccs2)cc1	28	0	-6	-4	10	97
CC1=CC2(C#N)C3(N=C(N)C2(C#N)C(c2ccccc2)N1)OCCO3 (stereo not given)	-2	-5	10	-15	-6	105
O=C1C(=Cc2ccccc2Cl)CCc2ccccc21	/	/	53*	/	/	/
COc1cccc(C2/C(=C(/O)c3ccc4c(c3)CC(C)O4)C(=O)C(=O)N2c2nnc(C)s2)c1 (stereo not given)	/	-4	12	/	/	/
O=C(OCc1cc(=O)oc2cc(O)ccc12)c1cc(S(=O)(=O)N2CCOCC2)ccc1F	/	/	68*	/	/	/
c1ccc(-c2cnc(-c3ccccc3)nn2)cc1	/	/	52*	/	/	/
O=C(Nc1ccc(N2CCCCC2)cc1)c1cccnc1Cl	-6	7	-5	-13	12	95
Cc1ccc(Nc2cc(C)nc(N3CCOCC3)n2)cc1	25	-3	-2	-17	-34	134*
Cc1ccc(NC(C)c2cc(Cl)ccc2O)cc1 (stereo not given)	33	1	-1	3	-2	107
CCN(CC)c1ccc(/C=N/NC(=O)c2ccccn2)cc1	20	13	65*	/	/	/
O=C(O)c1cc(-c2ccc(-c3ccc(F)cc3)o2)nc2ccccc12	/	4	59*	/	/	/
COc1ccc(Cc2c(-c3ccc(OC)c(OC)c3)nc3ccc(C)cn23)c(C)c1	/	/	-24	/	/	/
CCOC(=O)/C(C#N)=C/c1c(Oc2cc(C)cc(C)c2)nc2ccccn2c1=O	20	6	-8	13	9	91
CCOC(=O)C1=C(O)/C(=C/c2cn(CC(=O)NCC3CCCO3)c3ccccc23)SC1=Nc1ccc(C)cc1 (stereo not given)	/	2	57*	-9	3	100
O=C(NC12CC3CC(CC(C3)C1)C2)c1ccc(-c2ccc(Cl)cc2)o1	23	9	20	-33	-34	126
CCN1CCN(Cc2ccc(NC(=O)c3cc(NC(=O)c4cnnc5ccccc45)cc(OC)c3)cc2C(F)(F)F)CC1	26	/	56*!	/	/	/
CCCOc1ccc(C(=O)CCC(=O)OCC(=O)Nc2cccc(S(N)(=O)=O)c2)cc1	/	/	-11	/	/	/
O=C(Nc1cccc(-c2csc(Nc3ccc(Cl)cc3)n2)c1)c1ccccc1	21	/	14	/	/	/
O=C(Nc1ccc(Cl)cc1C(=O)Nc1ccc(Br)cn1)c1ccco1	-2	5	-4	1	21	84
COc1ccc(C2C(C(=O)N3CCC(C)CC3)c3ccccc3C(=O)N2C)cc1 (stereo not given)	3	1	54*	-4	-4	105
Cc1ccc2cc(C(c3nnnn3C3CCCC3)N(Cc3cccnc3)Cc3ccco3)c(=O)[nH]c2c1 (stereo not given)	53*	0	10	3	4	100

Assay outcomes from PubChem BioAssay.
